This note sets out measurements from ChEMBL document CHEMBL1154473, “Synthesis, antitumor evaluation and DNA binding studies of novel amidino-benzimidazolyl substituted derivatives of furyl-phenyl- and thienyl-phenyl-acrylates, naphthofurans and naphthothiophenes” (Eur J Med Chem, 2008).

Test [1] relates to HeLa. The test can be described thus: Antiproliferative activity against human HeLa cells after 72 hrs by MTT assay. The format is functional, cell-based. Summed up:
(§1)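 Cells seeded on day 0 at 1–3 × 10⁴ cells/ml, density set by each line's doubling time. Compounds added in five 10-fold dilutions (10⁻⁸–10⁻⁴ M), freshly prepared on test day, with DMSO solvent control matched to working concentrations. Incubated 72 h, then MTT read-out of dehydrogenase activity in viable cells gives percentage of growth. Four parallel samples per point, three independent experiments.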

The test system of test [2] is MCF7. The test can be described thus: Antiproliferative activity against human MCF7 cells after 72 hrs by MTT assay. As to conditions: MCF7, 72 h. It counts as functional, cell-based. The procedure, abridged: as §1
Test [3] deals with SW-620. The test can be described thus: Antiproliferative activity against human SW620 cells after 72 hrs by MTT assay. It counts as functional, cell-based. As to conditions: SW-620, 72 h. Summed up: as §1
Test [4] relates to DNA. Description: Binding affinity to calf thymus DNA in sodium cacodylate buffer at compound/DNA ratio 0.5 pH 7 by fluorimetric titration. The format is nucleic-acid assay. As to conditions: Bos taurus.
Test [5] concerns DNA. The test can be described thus: Binding affinity to calf thymus DNA in sodium cacodylate buffer assessed as melting temperature at compound/DNA ratio 0.1 at pH 7. The format is nucleic-acid assay. To be noted: Bos taurus. Summed up:
(§2)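 ct-DNA dissolved in sodium cacodylate buffer (I = 0.05 mol dm⁻³, pH 7), sonicated, filtered, with concentration taken spectroscopically as phosphate. Absorbance at 260 nm followed against temperature, heating 1 °C/min. Ligand absorbance subtracted and scale normalized. Tm taken as transition midpoint from first-derivative maximum or tangent method. ΔTm = Tm(complex) − Tm(free DNA). Error ±0.5 °C.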

Test [6] deals with MIA PaCa-2. The test can be described thus: Antiproliferative activity against human MIAPaCa2 cells after 72 hrs by MTT assay. The format is functional, cell-based. To be noted: MIA PaCa-2, 72 h. The procedure, abridged:
as §1

The subject of test [7] is DNA. Description: Binding affinity to calf thymus DNA in sodium cacodylate buffer assessed as melting temperature at compound/DNA ratio 0.2 at pH 7. It counts as nucleic-acid assay. As to conditions: Bos taurus. The procedure, abridged:
as §2

Test [8] relates to DNA. The test can be described thus: Binding affinity to calf thymus DNA assessed as relative fluorescence intensity by fluorescence emission spectra analysis relative to control. The format is nucleic-acid assay. As to conditions: Bos taurus. The procedure, abridged: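 Fluorimetric titration: portions of ct-DNA (phosphate concentration determined spectroscopically; sonicated, filtered) added to compound in sodium cacodylate buffer pH 7.0, I = 0.05 mol dm-3; excitation 360–374 nm depending on compound to avoid inner filter effects, emission monitored at 400 nm; data corrected for dilution; fluorescence change expressed versus compound/ct-DNA ratio r.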

Test [9] can be described thus: Antiproliferative activity against human WI38 cells after 72 hrs by MTT assay. The format is cell-based. As to conditions: WI-38, 72 h. The procedure, abridged:
as §1

Test [10] has as its system DNA. Description: Binding affinity to calf thymus DNA in sodium cacodylate buffer assessed as melting temperature at compound/DNA ratio 0.3 at pH 7. It counts as nucleic-acid assay. To be noted: Bos taurus. The procedure, abridged: as §2
For test [11], the system named is DNA. Description: Binding affinity to calf thymus DNA assessed as hypochromic effect by UV-vis spectra analysis. The format is nucleic-acid assay. More on the design: concentration or dose not given beside the values. As to conditions: Bos taurus.
Test [12] deals with NCI-H460. The test can be described thus: Antiproliferative activity against human H460 cells after 72 hrs by MTT assay. It counts as functional, cell-based. As to conditions: NCI-H460, 72 h. The procedure, abridged: as §1
Test [13] has as its system DNA. The test can be described thus: Binding affinity to calf thymus DNA in sodium cacodylate buffer at compound/DNA ratio < 0.1 pH 7 by fluorimetric titration. The format is nucleic-acid assay. As to conditions: Bos taurus. The procedure, abridged:
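Compound solution in sodium cacodylate buffer (pH 7.0, I = 0.05 mol dm⁻³) titrated with portions of ct-DNA (6.31 × 10⁻³ mol dm⁻³), data corrected for dilution. Excitation at 360–374 nm, chosen per compound to avoid inner filter effects, with emission monitored at 400 nm. Ks and n obtained by non-linear least-squares Scatchard fitting of data at r < 0.1.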

Molecules are shown by their SMILES.

`CCOC(=O)/C(=C/c1ccc(-c2nc3cc(C(=N)NC(C)C)ccc3[nH]2)o1)c1ccc(C#N)cc1`: the IC50 in test [1] amounted to 28 µM; in test [2], 2 µM; in test [3] it was 62 µM; in test [6] it was 21 µM; in test [9] it was 36 µM; in [12], 31 µM. The log Ks in test [4] was 5.6. Besides, the ΔTm in [5] was determined as 0.6 °C; in test [7], 0.8 °C; in [10] it was 1.3 °C. The Flu intensity in test [8] was 161 a.u. Besides, in test [11], the Activity turned out to be 10%.
As for `COC(=O)/C(=C/c1ccc(-c2nc3cc(C(=N)NC(C)C)ccc3[nH]2)s1)c1ccccc1`, the half-inhibitory concentration (IC50) in [1] was 30 µM; in test [2], 1 µM; in test [3], 62 µM; in test [6], 13 µM; in test [9], above 100 µM; in test [12], 37 µM. The ΔTm was 1.7 °C in [5], 2.3 °C in test [7] and 2.7 °C in [10]. Besides, the Flu intensity in test [8] is 232 a.u. Also, the Activity in test [11] was 18%.
`COC(=O)/C(=C/c1ccc(-c2nc3cc(C(=N)NC(C)C)ccc3[nH]2)o1)c1ccccc1`: the IC50 in test [1] turned out to be 17 µM; in test [2], 9 µM; in test [3] it was 14 µM; in test [6] it was 19 µM; in test [9], 13 µM; in [12] it was 13 µM. In addition, the shift in melting temperature (ΔTm) in [5], in test [7] and in test [10] was 0 °C in each case. The Flu intensity in [8] was 147 a.u. The Activity in [11] worked out at 8%.
As to `COC(=O)c1cc2sc(-c3nc4cc(C(=N)NC(C)C)ccc4[nH]3)cc2c2ccccc12`, in test [13], the log Ks stood at 4.7. Besides, the IC50 in test [1] was found to be 15 µM; in test [2] it was 2 µM; in test [3] it was 29 µM; in test [6], 16 µM; in [9] it was 71 µM; in test [12], 24 µM. The ΔTm in test [5] turned out to be 3.9 °C; in test [7], 4.9 °C; in test [10], 5.8 °C. Besides, the Flu intensity in test [8] is 916 a.u. Further, the Activity in [11] came out at 15%.
Regarding `COC(=O)c1cc2oc(-c3nc4cc(C(=N)NC(C)C)ccc4[nH]3)cc2c2ccccc12`, the log Ks in [13] came to 4.2. In addition, the 50% inhibitory concentration (IC50) in test [1] is 18 µM; in [2], 1 µM; in test [3], 35 µM; in test [6], 21 µM; in test [9], above 100 µM; in [12] it was 18 µM. Moreover, the results for the shift in melting temperature (ΔTm) in [5], in test [7] and in test [10] were 1.8 °C, 2.6 °C and 3.8 °C, respectively. Further, the Flu intensity in test [8] is 790 a.u. The Activity in test [11] came out at 51%.
As to `CCOC(=O)c1cc2oc(-c3nc4cc(C(=N)NC(C)C)ccc4[nH]3)cc2c2cc(C#N)ccc12`, the log Ks in [13] is 5. Further, the IC50 was 72 µM in [1]; 6 µM in [2]; 85 µM in test [3]; 61 µM in test [6]; above 100 µM in [9]; above 100 µM in test [12]. For the same compound, the ΔTm amounted to 1 °C in test [5], 1.4 °C in test [7] and 1.6 °C in [10]. Besides, in [8], the Flu intensity stood at 282 a.u. Besides, the Activity in [11] was determined as 10%.
